NPY-Y1 antag – NPY-Y1 receptor antagonists, primary screen, cell-based | HEK293-CNG Y1 cells, membrane potential fluorescence; NPY at EC95, then isoproterenol | inhibition, % at 3.6 µM | 1% of 200,000 active | Neuropeptide Y receptor type 1 (Homo sapiens), P25929;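 active means inhibition above the campaign mean inhibition of all tested compounds plus 3 SD, cut at about 20% in these data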;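 further: 0% = DMSO wells given NPY plus isoproterenol and 100% = isoproterenol alone without NPY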
Target sequence (P25929 whole entry, looked up): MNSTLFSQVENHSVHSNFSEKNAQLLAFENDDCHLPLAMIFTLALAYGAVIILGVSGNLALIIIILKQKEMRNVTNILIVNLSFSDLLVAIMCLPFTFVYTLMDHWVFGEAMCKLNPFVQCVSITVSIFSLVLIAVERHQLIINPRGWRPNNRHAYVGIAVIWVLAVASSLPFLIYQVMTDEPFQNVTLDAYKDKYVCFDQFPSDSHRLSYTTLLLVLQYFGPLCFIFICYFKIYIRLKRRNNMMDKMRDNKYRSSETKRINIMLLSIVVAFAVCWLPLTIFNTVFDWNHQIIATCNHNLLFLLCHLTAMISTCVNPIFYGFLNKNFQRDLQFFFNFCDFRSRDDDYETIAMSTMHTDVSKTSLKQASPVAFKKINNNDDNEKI
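Material: HEK293 Y1/CNG channel cell line; also added: NPY (25 nM), isoproterenol (1 µM), Ro 20-1724 (25 µM); doses: one concentration, 3.6 µM, in 0.4% DMSO; schedule: compound incubation 1 h at room temperature, readout 45 min post-stimulation; technique: membrane potential fluorescence; measure: fluorescence ratio normalized to % inhibition between controls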
NPY-Y2 antag – NPY-Y2 receptor antagonists, primary screen, cell-based | Neuropeptide Y receptor type 2 (Homo sapiens), P49146 | NPY-Y2 expressing cells, antagonist mode | inhibition, % at 2.7 µM | 0.99% of 140,000 active | AID 793, 2007; in the data active means inhibition above about 17%;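 further: 0% = vehicle with agonist challenge and 100% = reference antagonist with challenge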
RAM network inh – inhibitors of the yeast RAM network, primary screen, dse1pr::URA3 reporter, 5-FOA selection | 1.8% of 190,000 active | inhibition, % at 50 µM | S. cerevisiae dse1pr::URA3 reporter, 5-FOA growth OD615, 2 d; analog-sensitive cbk1-as2 kinase mutant strain;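 active means inhibition above a set limit, 3 SD over mean compound inhibition, cut at about 8.4% in these data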;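 further: 0% = DMSO-only wells with no growth and 100% = 10 µM 1-NA-PP1 full growth; inhibition rescues growth on 5-FOA so higher OD means more RAM inhibition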
NPY2 pot ag – NPY-Y2 potentiators or agonists, primary screen, cell-based. activation, % at 3.6 µM. 0.45% of 220,000 active. cells expressing NPY-Y2, potentiator/agonist read-out. Neuropeptide Y receptor type 2 (Homo sapiens), P49146. AID 1359, 2008; in the data active means activation above about 27%;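 further: cells stimulated with NPY near EC25 plus isoproterenol at EC100; 0% = vehicle plus submaximal agonist and 100% = vehicle plus saturating agonist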
WT yeast gro inh – growth inhibition of WT strain, primary screen, mitochondrial fusion inhibitor project, WT and mutant strains, chemical genetic. 2.1% of 190,000 active. mitochondrial fusion phenotypic screen. AID 1362, 2008. inhibition, % at 10 µM; in the data active means inhibition above about 58%; tested in S. cerevisiae
NPY1 pot ag – NPY-Y1 receptor potentiators or agonists, primary screen, cell-based; NPY-Y1 expressing cells, potentiator/agonist activation; activation, % at 3.6 µM; Neuropeptide Y receptor type 1 (Homo sapiens), P25929; 0.37% of 220,000 active; in the data active means activation above about 33%, passing the limit was not always enough;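 further: cells stimulated with NPY at EC10 then isoproterenol at EC100; 0% = low agonist plus stimulus and 100% = saturating agonist plus stimulus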
The depositor's hits bear a star. Hits are enriched below; roughly 4.9% of the tested compounds scored in any of these assays.

Screening O=[N+]([O-])c1ccc(/C=N/Nc2ccc3ccccc3c2)o1 returned NPY-Y1 antag -19, NPY-Y2 antag -10, RAM network inh 3, NPY2 pot ag 66*, WT yeast gro inh 18 and NPY1 pot ag 76*.
`CSc1nnc(Cn2c(=O)sc3ccccc32)n1CCc1ccccc1` gave NPY-Y1 antag 14, NPY-Y2 antag 1, RAM network inh 8.9*, NPY2 pot ag -5, WT yeast gro inh 15 and NPY1 pot ag -6.
CCC(C)(C)NC(=O)C(c1cccn1C)N(Cc1ccc(OC)cc1)C(=O)Cn1nnc2ccccc21 (configuration not stated) was read as NPY-Y1 antag 52*, NPY-Y2 antag 53*, RAM network inh 1, NPY2 pot ag -81, WT yeast gro inh 1 and NPY1 pot ag -159.
Cc1nc(-c2ccccc2)sc1C(=O)CSc1ccc(Br)cc1 was read as NPY-Y1 antag 9, NPY-Y2 antag 13, RAM network inh 2, NPY2 pot ag -25, WT yeast gro inh 17 and NPY1 pot ag -40.
O=C(O)c1ccccc1Cc1nc2cc(Cl)ccc2c(=O)[nH]1 was read as NPY-Y1 antag 2, RAM network inh 8.6*, NPY2 pot ag -7, WT yeast gro inh -5 and NPY1 pot ag 2.
`Cc1cc(NS(=O)(=O)c2ccc(NC(=O)CCCOc3ccc(Cl)cc3)cc2)no1` gave NPY-Y1 antag -4, NPY-Y2 antag 1, RAM network inh 6, NPY2 pot ag 7, WT yeast gro inh -1 and NPY1 pot ag 16.
`CCCCN1C2=NCCCN2c2ccccc21` gave NPY-Y1 antag 4, NPY-Y2 antag 1, RAM network inh 1, NPY2 pot ag 9, WT yeast gro inh 6 and NPY1 pot ag 17.
Screening COc1cccc(N2C(=O)C(c3ccccc3)=C(c3nc4ccccc4s3)C2NC(C)=O)c1 (configuration not stated) returned NPY-Y1 antag 0, NPY-Y2 antag 3, RAM network inh 7, NPY2 pot ag 3, WT yeast gro inh 70* and NPY1 pot ag 6.
Screening COc1ccccc1-n1nnnc1SCc1cc2c(cc1Br)OCO2 returned NPY-Y1 antag 13, NPY-Y2 antag 10, RAM network inh 9.5*, NPY2 pot ag 10, WT yeast gro inh 14 and NPY1 pot ag -16.
`Cc1ccc(-n2cc(C(=O)c3ccc4ccccc4c3O)cn2)cc1` gave NPY-Y1 antag 0, NPY-Y2 antag 16, RAM network inh 8.5*, NPY2 pot ag 1, WT yeast gro inh -4 and NPY1 pot ag -20.
COc1ccc2[nH]c(=O)c(NC(N)=S)nc2c1 was read as NPY-Y1 antag 1, NPY-Y2 antag -1, RAM network inh 3, NPY2 pot ag 2, WT yeast gro inh 10 and NPY1 pot ag 4.
For CC(=O)Nc1ccc(S(=O)(=O)N2CCN(c3nc(NC4CCCC4)c4ccccc4n3)CC2)cc1 the results were NPY-Y1 antag 13, NPY-Y2 antag 9, RAM network inh 0, NPY2 pot ag 32*, WT yeast gro inh 10 and NPY1 pot ag -1.
For Cc1ccc(S(=O)(=O)N(CC(=O)Nc2ccccc2C(=O)O)c2ccccc2C)cc1 the results were NPY-Y1 antag -3, RAM network inh 8.7*, NPY2 pot ag -9, WT yeast gro inh 15 and NPY1 pot ag 11.
Screening Cc1nn2c(N3CCN(C(=O)c4ccco4)CC3)cc(C(C)(C)C)nc2c1-c1ccc(Cl)cc1 returned NPY-Y1 antag -2, NPY-Y2 antag -1, RAM network inh 0, NPY2 pot ag 13, WT yeast gro inh 17 and NPY1 pot ag 10.
Screening O=[N+]([O-])c1ccc(Oc2ccc(S(=O)(=O)Nc3ccccc3)cc2)cc1 returned NPY-Y1 antag -3, NPY-Y2 antag 3, RAM network inh 9.8*, NPY2 pot ag -3, WT yeast gro inh 42 and NPY1 pot ag -3.
For COc1ccccc1C(=O)/C=C/c1ccc(N2CCCCC2)c([N+](=O)[O-])c1 the results were NPY-Y1 antag -2, NPY-Y2 antag -1, RAM network inh 9.7*, NPY2 pot ag 7, WT yeast gro inh -1 and NPY1 pot ag 16.
`CC1CCN(c2nc(-c3ccccc3O)nc3ccccc23)CC1` gave NPY-Y1 antag -1, NPY-Y2 antag 0, RAM network inh 1, NPY2 pot ag 9, WT yeast gro inh -1 and NPY1 pot ag -6.
`Cc1ccc2nc(-c3cccc(Br)c3)cc(C(=O)NC3=NCCS3)c2c1` gave NPY-Y1 antag 4, RAM network inh 3, NPY2 pot ag -5, WT yeast gro inh 32 and NPY1 pot ag 11.
CCN(CC)c1ccc(NC(=O)COC(=O)CSc2ccc(Br)cc2C)cc1 was read as NPY-Y1 antag 5, NPY-Y2 antag 6, RAM network inh 2, NPY2 pot ag -5, WT yeast gro inh -5 and NPY1 pot ag -20.
Screening Cc1ccc(CSc2ncnc3ccccc23)cc1 returned NPY-Y1 antag 17, RAM network inh 0, NPY2 pot ag -7, WT yeast gro inh 15 and NPY1 pot ag -15.
`COc1ccc(CNC(=O)CN(Cc2ccc(Cl)cc2)S(=O)(=O)c2ccccc2)cc1` gave NPY-Y1 antag 2, NPY-Y2 antag 8, RAM network inh 8.6*, NPY2 pot ag 4, WT yeast gro inh 0 and NPY1 pot ag 5.
For COc1ccc(S(=O)(=O)N(C)CC(=O)Nc2ccc3c(c2)OCO3)cc1 the results were NPY-Y1 antag 12, NPY-Y2 antag 1, RAM network inh 1, NPY2 pot ag -6, WT yeast gro inh 4 and NPY1 pot ag -4.
`CCOC(=O)c1c(C)[nH]c(N=Nc2ccccc2)c1C` gave NPY-Y1 antag 2, NPY-Y2 antag 4, RAM network inh 8, NPY2 pot ag -7, WT yeast gro inh 75* and NPY1 pot ag -21.
Cc1cccc(-c2cc3nc(C)cc(NCCCN(C)C)n3n2)c1 was read as NPY-Y1 antag 2, NPY-Y2 antag 1, RAM network inh 1, NPY2 pot ag 4, WT yeast gro inh -2 and NPY1 pot ag -1.
For Cc1cc(Cl)ccc1OCC(=O)Nc1nc(-c2cccs2)cs1 the results were NPY-Y1 antag 14, NPY-Y2 antag 7, RAM network inh 6, NPY2 pot ag -2, WT yeast gro inh 60* and NPY1 pot ag -17.
For CCn1c(SCC(=O)Nc2nc(-c3ccc(C)cc3)cs2)nnc1-c1ccccc1 the results were NPY-Y1 antag 0, NPY-Y2 antag 7, RAM network inh 5, NPY2 pot ag -6, WT yeast gro inh 25 and NPY1 pot ag -6.
For Cc1nc2ccc(NC(=O)COc3ccccc3)cc2s1 the results were NPY-Y1 antag 3, RAM network inh -1, NPY2 pot ag -2, WT yeast gro inh 74* and NPY1 pot ag 14.

Screening data from PubChem BioAssay.
